Bioassay records: PubChem, Broad Institute
Shown is part of a subset that was picked to be rich in hits.
STK33 kinase inh = human STK33 kinase inhibition; inhibition, % at 10 µM; 0.073% of 320,000 active; AID 2661; purified STK33, MBP phosphorylation, ADP-Glo luminescence;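 active = inhibition at or above 25%, using the most active replicate where run in duplicate; inactive = inhibition below 25%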
GSK3 alpha inh = inhibitors of human GSK-3 alpha kinase. ADP-Glo luminescence, 60 min. inhibition, % at 10 µM. 0.1% of 320,000 active;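 active = more than half of replicates show inhibition above 20%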;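 also: GST-tagged GSK-3 alpha with peptide substrate and 25 µM ATP; 0% = DMSO neutral wells and 100% = GW8510 positive control wells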
Target sequence (P49840 whole entry, looked up): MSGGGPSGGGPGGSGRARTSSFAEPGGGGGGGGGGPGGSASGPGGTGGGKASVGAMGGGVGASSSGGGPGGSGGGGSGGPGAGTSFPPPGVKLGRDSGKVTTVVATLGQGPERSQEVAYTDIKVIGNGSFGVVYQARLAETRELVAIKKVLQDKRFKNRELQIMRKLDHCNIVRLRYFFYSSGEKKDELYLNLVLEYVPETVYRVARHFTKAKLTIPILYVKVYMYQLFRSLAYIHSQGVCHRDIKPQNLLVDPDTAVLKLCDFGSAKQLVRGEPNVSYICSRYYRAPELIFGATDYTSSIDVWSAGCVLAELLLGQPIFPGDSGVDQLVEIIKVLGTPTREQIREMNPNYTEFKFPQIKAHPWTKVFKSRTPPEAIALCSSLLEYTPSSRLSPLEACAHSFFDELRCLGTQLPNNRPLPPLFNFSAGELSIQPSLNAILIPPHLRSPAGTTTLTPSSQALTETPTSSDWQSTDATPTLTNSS
CDK5 p35 inh = CDK5/p35 (human) kinase inhibition. inhibition, % at 10 µM. AID 488839. Q00535+Q15078. Recombinant CDK5/p35, ADP-Glo luminescence, 60 min. 0.01% of 330,000 active;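 active = highest replicate inhibition of at least 50% and at least 75% of replicates reaching 50%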;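 also: plate controls were DMSO neutral control for no effect and GW8510 at 10 µM for full effect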
GSK3B inh = human GSK3beta kinase inhibition; 0.038% of 300,000 active; activity score (negative = inhibition), % at 10 µM; AID 2097; GST-GSK3beta kinase, ADP-Glo luminescence, 60 min; hits give low values; P49841;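 active = more than half of replicate wells score below -50%, meaning over 50% inhibition versus plate controls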;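 also: 0% = median DMSO wells and -100% = median GW8510 positive control wells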
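Assay system: GST-fused GSK3beta enzyme, cell-free / Medium: Tris pH 7.5 buffer with MgCl2, DTT, BSA, heparin / Also added: peptide substrate plus 25 µM ATP (final) / Compound: 10 µM single point / Timing: kinase reaction with compound 60 min at room temperature / Detection: ADP-Glo luminescence / Benchmarks: DMSO neutral wells and GW8510 at 20 µM as positive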
Dyrk1A ADPGlo = blocks rat Dyrk1A kinase activity; ADP-Glo luminescence, NFATc1 peptide; inhibition, % at 12.5 µM; 0.43% of 310,000 active; in the data active = inhibition above about 50%;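 also: plate controls were vehicle with enzyme for no effect and no enzyme for full effect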
* hit, by the source's call; . = not tested or not shown.

SMILES	STK33 kinase inh	GSK3 alpha inh	CDK5 p35 inh	GSK3B inh	Dyrk1A ADPGlo
Cc1nnc(SCCn2c(N3CCC(Cc4ccccc4)CC3)nc3c2c(=O)[nH]c(=O)n3C)s1	-2	0	.	1	.
Cc1nn(-c2nccs2)c2c1C(=O)CC(C)(C)C2Br (stereo not drawn)	.	.	56*	.	-1
COC(=O)c1cc(NC(=O)C2COc3ccccc3O2)cc(C(=O)OC)c1 (stereo not drawn)	29*	-2	0	3	4
O=C1CCn2c1c(O)c1ccccc1c2=O	.	.	1	.	5
Cc1cc(C(=O)O)ccc1N=Cc1c(O)ccc2ccccc12	26*	0	0	1	.
CCC(C(=O)Nc1ccc2[nH]ncc2c1)c1ccccc1 (stereo not drawn)	26*	12	4	2	26
Cc1cc(C(=O)CSc2nncs2)c(C)n1Cc1ccco1	1	2	0	2	-2
CCOc1ccc(-c2nnc(NC(=O)C3CCCC3)o2)cc1	0	-3	-2	-7	-1
O=C(Nc1ccc2ccccc2c1)c1ccccc1F	1	-6	1	-2	15
C=C1CCN([C@@H](CC(C)C)C(=O)NCCC(C)C)S(=O)(=O)c2ccccc21	0	-2	-2	-1	6
Cn1nnnc1Sc1ncnc2scc(-c3cccs3)c12	1	5	5	.	59*
CC1(C)OC(=O)C(=Cc2ccc(-c3ccc(S(N)(=O)=O)cc3)o2)C(=O)O1	-1	-1	0	0	-1
CNC(=O)c1c[nH]c2ccc(S(=O)(=O)Nc3ccccc3F)cc2c1=O	46*	-2	0	-1	-3
CSc1nc(-c2ccc(N(C)C)cc2)c(C#N)c(=O)n1C	0	-1	1	0	2
Cc1ccc(-c2nn(-c3ccccc3)cc2/C=N/O)cc1	3	78*	1	-52*	.
CN1CCc2c(sc3c2c(=O)n(-c2ccccc2)c2nncn32)C1	0	.	2	-21	4
Oc1ccccc1N=Cc1c(O)ccc2ccccc12	.	.	0	0	-1
Cc1ccccc1CSc1nnc(-c2ccncc2)o1	-1	53*	0	-55*	29
O=C(O)CCn1cc(/C=N/O)c(-c2cccc([N+](=O)[O-])c2)n1	8	78*	0	-66*	14
Cc1ccc(/C=N/Nc2ncnc3nc[nH]c23)cc1	5	41	20	-36	42
O=C(Nc1c(C(=O)O)oc2ccc(Br)cc12)c1ccccc1	0	75*	-1	0	2
COC(=O)Nc1nnc(CCc2ccccc2)s1	1	-1	-1	-1	5
CC1CN(S(=O)(=O)c2cccc(C(=O)OCC(=O)N3CCCCCC3)c2)CC(C)O1 (stereo not drawn)	1	-4	-2	.	-3
CN(C)CCCNc1ccc(-c2cc(Nc3cccc(Cl)c3)ncn2)cn1	5	36	7	-86*	17
CC1CCC2(CC1)NC(=O)N(CC(=O)Nc1sc3c(c1C(N)=O)CCC3)C2=O (stereo not drawn)	0	78*	5	-32	36
SMILES	STK33 kinase inh	GSK3 alpha inh	CDK5 p35 inh	GSK3B inh	Dyrk1A ADPGlo
CC(=O)Nc1cccc2c1C(=O)NC2=O	1	72*	1	2	22
C1CCc2c(nc3nnnn3c2NCC2CC2)C1	-1	-3	1	2	6
CC(C)(C)C(=O)c1sc(Nc2ccccc2)nc1N	2	82*	30	-64*	21
Cc1ccc(C(=O)COC(=O)CNC(=O)c2ccccc2)s1	-1	-7	1	.	.
Cc1cccc(OCC(=O)Nc2nc3ccc([N+](=O)[O-])cc3s2)c1C	7	10	1	-1	1
CC(C)(C)Sc1ccc(/C=N/O)cc1[N+](=O)[O-]	2	55*	15	-36	42
Cc1sc2ncnc(N/N=C/c3cccc(O)c3)c2c1C	28*	6	.	-2	17
c1ccc(CSc2nnc(-c3ccncc3)o2)cc1	0	67*	7	1	26
O=[N+]([O-])c1cc(/C=N/Nc2nc3ccccc3[nH]2)c(O)cc1O	0	2	.	-5	.
CN(c1ccc(F)cc1)S(=O)(=O)c1ccc(Cl)c(C(=O)NCC2(N3CCOCC3)CCCCC2)c1	.	.	-1	.	-6
Cc1ccccc1Nc1cc2ccccc2c(=O)[nH]1	0	-5	1	-5	52*
COc1ccc(NC(=O)Cc2nnc(SCC(=O)NC3=NCCS3)n2C)cc1	-1	-3	0	-4	-2
CCOc1ccc(-c2cc(CCCC(=O)N3CCN(c4ccc(OC)cc4)CC3)no2)cc1	-1	-1	2	5	5
O=C(CS(=O)(=O)Nc1ccc(F)cc1Cl)Nc1ccc(F)cc1Cl	3	-1	0	-3	-2
CN1CCN(C(=O)/C(=C/c2ccccc2F)NC(=O)c2ccccc2)CC1	-2	-1	1	0	7
O=C(CSc1nc(-c2cccs2)cc(C(F)(F)F)n1)NCCCn1ccnc1	-1	1	0	0	-7
COc1cccc2cc(C(=O)CS(=O)(=O)c3ccc(C)cc3)c(=O)oc12	-1	-3	-2	-54*	4
Cc1cccc(C(=O)NC2CCN(C(=O)Nc3ccc(F)cc3)CC2)c1	0	0	-1	2	3
CCOc1nc2cnccc2n(CC(=O)Nc2ccc(C)c(C)c2)c1=O	1	-1	1	3	-6
Cc1cc(N)c2ccccc2n1	0	-1	-1	0	-2
Cc1ccc(-c2nn(-c3ccccc3)cc2CO)cc1	-1	-2	0	1	0
COc1cccc(C(=O)O/N=C(\N)c2ccccn2)c1	37*	46	41	.	40
C=CCNc1nc(N)c([N+](=O)[O-])c(NCCO)n1	-1	-3	4	-18	-1
O=C(COc1ccc(Cl)cc1)NCCNC(=O)c1ccccn1	-1	-1	0	-2	-1
CN1CCc2c(sc3c2c(=O)n(-c2ccccc2)c2n[nH]c(=S)n32)C1	36*	80*	0	-50*	47
N=C1CCC(=N)c2c1c(O)c1ccccc1c2O	33*	21	2	1	40
COc1ccccc1NS(=O)(=O)c1ccc(C)c(NS(=O)(=O)c2cc(NC(C)=O)ccc2OC)c1	.	.	0	.	-1
